Test results from ChEMBL document CHEMBL3407498, “Design, synthesis and 3D-QSAR studies of novel 1,4-dihydropyridines as TGFβ/Smad inhibitors” (Eur J Med Chem, 2015).

Experiments:
[1] = Inhibition of TGFbeta/Smad in TGFbeta-2/activin A-stimulated HEK293 cells preincubated for 2 hrs before stimulation measured after 20 to 22 hrs by firefly/renilla luciferase reporter assay; type: cell-based; conditions: Homo sapiens
Summary of the method: (§1)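 HEK293T cells co-transfected with SBE-4 firefly luciferase and TK-driven renilla luciferase plasmids, replated after 12-14 h, rested 2 h, then given compound, DMSO and TGFβ-2 or Activin A (10 ng/mL). Firefly and renilla signals read after 20-22 h by dual luciferase kit. Triplicate wells; data normalized to DMSO (0% inhibition), mean ± SD of 2-4 independent experiments.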

HEK293 = assay: Inhibition of TGFbeta/Smad in TGFbeta-2/activin A-stimulated HEK293 cells preincubated at 2.5 uM for 2 hrs before stimulation measured after 20 to 22 hrs by firefly/renilla luciferase reporter assay; type: cell-based; conditions: Homo sapiens; summary of the method: as §1

| SMILES | IC50 [1] | inhibition (HEK293) |
| --- | --- | --- |
| CCOC(=O)C1=C(C)NC2=C(C(=O)CC(C)(C)C2)C1c1ccc(-c2ccc(OC)cc2)cc1 (stereo not drawn) | 420 nM | 93% |
| CCOC(=O)C1=C(C)NC2=C(C(=O)CC(C)(C)C2)C1c1ccc(-c2ccc(O)cc2)cc1 (stereo not drawn) | 730 nM | 74% |
| CC1(C)CC(=O)C2=C(C1)NC1=C(C(=O)c3ccccc31)C2c1ccc(-c2ccccc2)cc1 (stereo not drawn) | 1260 nM | 70% |
| CCN(CC)CCN1C2=C(C(=O)CC(C)(C)C2)C(c2ccccc2)C2=C1CC(C)(C)CC2=O |  | 12% |
| CCCC(=O)C1=C(C)NC2=C(C(=O)CC(C)(C)C2)C1c1ccc(-c2ccccc2)cc1 (stereo not drawn) | 500 nM | 84% |
| CCOC(=O)C1=C(C)NC2=C(C(=O)CC(C)(C)C2)C1c1ccc(-c2ccccc2)cc1 (stereo not drawn) | 850 nM | 83% |
| CCOC(=O)C1=C(C)NC2=C(C(=O)CC(C)(C)C2)C1c1ccc(-c2ccc(S(C)(=O)=O)cc2)cc1 (stereo not drawn) | 2760 nM | 44% |
| CCCOCCOC(=O)C1=C(C)NC2=C(C(=O)CC(C)(C)C2)C1c1ccc(-c2ccccc2)cc1 (stereo not drawn) |  | 0% |
| CC1=C(C(=O)OC(C)(C)C)C(c2ccc(-c3ccccc3)cc2)C2=C(CC(C)(C)CC2=O)N1 (stereo not drawn) | 670 nM | 84% |
| CC1(C)CC(=O)C2=C(C1)NC1=C(C(=O)N(Cc3ccccc3)C1)C2c1ccc(-c2ccccc2)cc1 (stereo not drawn) | 870 nM | 82% |
| CCOC(=O)C1=C(C(=O)O)NC2=C(C(=O)CC(C)(C)C2)C1c1ccc(-c2ccccc2)cc1 (stereo not drawn) |  | 0% |
| CCOC(=O)C1=C(C)NC2=C(C(=O)CC(C)(C)C2)C1c1ccc(O)c(OC)c1 (stereo not drawn) |  | 8% |
| CC1(C)CC(=O)C2=C(C1)NC1=C(C(=O)CC(C)(C)C1)C2c1ccccc1 |  | 21% |
| CC1=C(C(=O)OCC(C)C)C(c2ccc(-c3ccccc3)cc2)C2=C(CC(C)(C)CC2=O)N1 (stereo not drawn) | 420 nM |  |
| CCOC(=O)C1=C(C)NC2=C(C(=O)CC(C)(C)C2)C1c1ccccc1OC(F)(F)F (stereo not drawn) |  | 9% |
| CCOC(=O)C1=C(C)NC2=C(C(=O)CC(C)(C)C2)C1c1ccc(-c2ccc(Cl)cc2)cc1 (stereo not drawn) | 760 nM | 91% |
| CC1=C(C#N)C(c2ccc(-c3ccccc3)cc2)C2=C(CC(C)(C)CC2=O)N1 (stereo not drawn) | 2950 nM | 44% |
| COC(=O)C1=C(C(=O)OC)C(c2ccc(-c3ccccc3)cc2)C2=C(CC(C)(C)CC2=O)N1 (stereo not drawn) | 2010 nM | 46% |
| COC(=O)C1=C(C)NC2=C(C(=O)CC(C)C2)C1c1ccc(-c2ccccc2)cc1 (stereo not drawn) |  | 21% |
| CCNCC1=C(C(=O)OCC)C(c2ccc(-c3ccccc3)cc2)C2=C(CC(C)(C)CC2=O)N1 (stereo not drawn) | 3440 nM | 64% |
| CCC(=O)C1=C(CC)NC2=C(C(=O)CC(C)(C)C2)C1c1ccc(-c2ccccc2)cc1 (stereo not drawn) | 1630 nM | 62% |
| CCOC(=O)C1=C(C(=O)OCC)C(c2ccc(-c3ccccc3)cc2)C2=C(CC(C)(C)CC2=O)N1 (stereo not drawn) | 1800 nM | 56% |
| CCOC(=O)C1=C(C)NC2=C(C(=O)CC(C)(C)C2)C1c1ccc(-c2ccc(OC(F)(F)F)cc2)cc1 (stereo not drawn) | 480 nM | 95% |
| CC1(C)CC(=O)C2=C(C1)NC1=C(C(=O)OC1)C2c1ccc(-c2ccccc2)cc1 (stereo not drawn) | 4300 nM | 37% |
| CCOC(=O)C1=C(C)NC2=C(C(=O)CC(C)(C)C2)C1c1ccc(-c2ccc(N(C)C)cc2)cc1 (stereo not drawn) | 330 nM | 95% |
| CCOC(=O)C1=C(COC)NC2=C(C(=O)CC(C)(C)C2)C1c1ccc(-c2ccccc2)cc1 (stereo not drawn) | 1890 nM | 78% |
| CCN1CC2=C(C1=O)C(c1ccc(-c3ccccc3)cc1)C1=C(CC(C)(C)CC1=O)N2 (stereo not drawn) | 5030 nM | 25% |

| SMILES | IC50 [1] | inhibition (HEK293) |
| --- | --- | --- |
| CC1=C(C(=O)NCc2ccccc2)C(c2ccc(-c3ccccc3)cc2)C2=C(CC(C)(C)CC2=O)N1 (stereo not drawn) | 5190 nM | 32% |
| CCOC(=O)C1=C(C)NC2=C(C(=O)CC(C)(C)C2)C1c1cc(OC)c(OC)c(OC)c1 (stereo not drawn) |  | 5% |
| CCOC(=O)C1=C(C)NC2=C(C(=O)CC(C)(C)C2)C1c1ccc(-c2ccc(F)cc2)cc1 (stereo not drawn) | 1230 nM | 74% |
| CC1=C(C(=O)OC2CCCC2)C(c2ccc(-c3ccccc3)cc2)C2=C(CC(C)(C)CC2=O)N1 (stereo not drawn) | 1110 nM | 77% |
| CCOC(=O)C1=C(C)NC2=C(C(=O)CC(C)(C)C2)C1c1ccc(C(C)(C)C)cc1 (stereo not drawn) |  | 90% |
| CC1(C)CC(=O)C2=C(C1)NC1=C(C(=O)NC1)C2c1ccc(-c2ccccc2)cc1 (stereo not drawn) |  | 28% |
| CCOC(=O)C1=C(C)NC2=C(C(=O)CC(C)(C)C2)C1c1ccc(-c2ccc(C)cc2)cc1 (stereo not drawn) | 350 nM | 94% |
| CC1(C)CC(=O)C2=C(C1)NC1=C(C(=O)c3ccccc31)C2c1ccccc1 (stereo not drawn) |  | 11% |
| CCOC(=O)C1=C(C)NC2=C(C(=O)NCC2)C1c1ccc(-c2ccccc2)cc1 (stereo not drawn) |  | 21% |
| CCCCCCCCCCCCOC(=O)C1=C(C)NC2=C(C(=O)CC(C)(C)C2)C1c1ccc(-c2ccccc2)cc1 (stereo not drawn) |  | 0% |
| CCNC(=O)C1=C(C)NC2=C(C(=O)CC(C)(C)C2)C1c1ccc(-c2ccccc2)cc1 (stereo not drawn) |  | 31% |
| C=CCOC(=O)C1=C(C)NC2=C(C(=O)CC(C)(C)C2)C1c1ccc(-c2ccccc2)cc1 (stereo not drawn) | 620 nM | 91% |
| CCOC(=O)C1=C(C)NC2=C(C(=O)CC(C)(C)C2)C1c1ccc(-c2ccc(Br)cc2)cc1 (stereo not drawn) | 460 nM | 94% |
| CCOCCOC(=O)C1=C(C)NC(C)=C(C(=O)OCCOCC)C1c1ccccc1OC(F)(F)F |  | 4% |
| COC(=O)C1=C(C(=O)O)NC2=C(C(=O)CC(C)(C)C2)C1c1ccc(-c2ccccc2)cc1 (stereo not drawn) |  | 4% |
| CCOC(=O)C1=C(N)NC2=C(C(=O)CC(C)(C)C2)C1c1ccc(-c2ccccc2)cc1 (stereo not drawn) | 1330 nM | 61% |
| CCOC(=O)C1=C(N)NC2=C(C(=O)CC(C)(C)C2)C1c1ccc(C(C)(C)C)cc1 (stereo not drawn) | 510 nM | 89% |
| CC1=C(C(=O)OC(C)C)C(c2ccc(-c3ccccc3)cc2)C2=C(CC(C)(C)CC2=O)N1 (stereo not drawn) | 660 nM | 85% |
| C#Cc1ccc(C2C(C(=O)OCC)=C(C)NC3=C2C(=O)CC(C)(C)C3)cc1 (stereo not drawn) | 1710 nM | 59% |
| CCCCC(=O)C1=C(C)NC2=C(C(=O)CC(C)(C)C2)C1c1ccc(-c2ccccc2)cc1 (stereo not drawn) | 560 nM | 80% |
| CCCOC(=O)C1=C(C)NC2=C(C(=O)CC(C)(C)C2)C1c1ccc(-c2ccccc2)cc1 (stereo not drawn) | 490 nM | 93% |
| CCOC(=O)C1=C(C)NC2=C(C(=O)CC(C)(C)C2)C1c1ccc(-c2ccncc2)cc1 (stereo not drawn) | 6140 nM | 27% |
| CCCNCC1=C(C(=O)OCC)C(c2ccc(-c3ccccc3)cc2)C2=C(CC(C)(C)CC2=O)N1 (stereo not drawn) | 1600 nM | 57% |
| CCOC(=O)C1=C(C)NC2=C(C(=O)CC(C)(C)C2)C1c1ccccc1 (stereo not drawn) |  | 2% |
| CCOC(=O)C1=C(C)NC2=C(C(=O)CC(C)(C)C2)C1c1ccc(-c2ccc(C(F)(F)F)cc2)cc1 (stereo not drawn) | 970 nM | 88% |
| CCOC(=O)C1=C(C)NC2=C(C(=O)CC(C)(C)C2)C1c1ccc(-c2ccc(C#N)cc2)cc1 (stereo not drawn) | 1790 nM | 52% |
